Results on 1 compound are retold here after ChEMBL document CHEMBL1137774, “Conjugation of 2-(1'-hexyloxyethyl)-2-devinylpyropheophorbide-a (HPPH) to carbohydrates changes its subcellular distribution and enhances photodynamic activity in vivo” (J Med Chem, 2009).

Molecules are shown by their SMILES.

The subject of one data set is Mus musculus. As to the kind of experiment: Skin toxicity in ABCG2-expressing mouse RIF cells xenografted in irradiation exposed C3H mouse assessed as foot response after 24 to 96 hrs. The note with it: in vivo. The class given is organism-based.
The nature of data set [1]: Photocytotoxicity against ABCG2-expressing mouse RIF cells xenografted in C3H mouse assessed as tumor control at 0.47 umol/kg, iv followed by exposure to irradiation at 135 J/cm2 relative to control. In kind it is functional. Summed up:
(§1)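 Mice bearing shoulder tumours (C3H/RIF, BALB/c/Colon26) injected intravenously at 0.47 μmol/kg. Tumours irradiated with 665 nm laser 24 h later at 135 J/cm², 75 mW/cm² or 48 J/cm², 7 mW/cm². Tumour volume by calipers, V=(L×W²)×0.5. Groups of 5–10 mice; curves compared by Cox–Mantel test.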

A short description of data set [2]: Photocytotoxicity against ABCG2-expressing mouse RIF cells xenografted in C3H mouse assessed as tumor control at 0.47 umol/kg, iv followed by exposure to irradiation at 48 J/cm2 relative to control. In kind it is functional. Summed up:
as §1

For data set [3], the system named is Colon 26. Briefly: Photocytotoxicity against ABCG2-deficient mouse Colon 26 cells xenografted in BALB/c mouse assessed as tumor control at 0.47 umol/kg, iv followed by exposure to irradiation at 48 J/cm2 relative to control. In kind it is functional. Summed up: as §1
The nature of data set [4]: Drug uptake in ABCG2-expressing mouse RIF cells assessed as increase in mitochondrial localization at 3 uM for 24 hrs in presence of 10% FCS by fluorescence microscopy. The class given is ADME, cell-based. The settings on record: 2 µM, in the assay text read “2 uM” for “3 uM”. Summed up:
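RIF cells grown on poly-L-lysine-coated coverslips, co-incubated with PS and organelle trackers in 10% FCS medium for 3–4 h or 24 h, PBS-washed, imaged at 40× by inverted fluorescence microscopy. Trackers: MitoTracker Green 1 μM 1 h (mitochondria); LysoTracker Green 0.5 μM 0.5 h or 0.1 μm Fluospheres overnight (lysosomes); Bodipy C5 ceramide–albumin 5 μM (Golgi).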

Data set [5] can be described thus: Partition coefficient, log P of the compound. The class given is physicochemical. The settings on record: octanol/water.
Data set [6] concerns Colon 26. Briefly: Photosensitizing activity in ABCG2-deficient mouse Colon 26 cells assessed as induction STAT3 covalent cross linking pretreated for 4 hrs followed by irradiation exposure to 665 nm light at 3 J/cm2 by Western blotting. The class given is functional, cell-based. Summed up:
(§2)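 Cells incubated 4 h with PS at indicated concentrations in 10% FCS medium, exposed to 665 nm light at 3 J/cm², extracted immediately. STAT-3 cross-linked product detected by Western blot, relative level by densitometry.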
In general terms: Immunoblotting shows a protein as a band on a membrane.

In another data set the test system is RIF. Briefly: Photosensitizing activity in ABCG2-expressing mouse RIF cells assessed as induction STAT3 covalent cross linking pretreated for 4 hrs followed by irradiation exposure to 665 nm light at 3 J/cm2 by Western blotting. In kind it is functional, cell-based. Summed up:
as §2

The logP is the decadic logarithm of the partition coefficient of the neutral form, usually between octanol and water. `CCCCCCOC(C)c1c(C)c2cc3nc(c4c5[nH]c(cc6nc(cc1[nH]2)C(C)=C6CC)c(C)c5C(=O)C4)[C@@H](CCC(=O)O)[C@@H]3C` (stereo partly drawn) [HPPH]: the Activity entry in the data set with Mus musculus was “Toxic”; in data set [1] it was 50%; in data set [2], 40%; in the data set on Colon 26 [3], 30%; with Colon 26 [6] it was “Dose-dependent effect”; in the data set on RIF, “Dose-dependent effect”. Besides, the Drug uptake result in data set [4] is “Active”. In addition, the logP in data set [5] was found to be 6.
